Data published in ChEMBL document CHEMBL2069299, “Biologically active ester derivatives as potent inhibitors of the soluble epoxide hydrolase” (Bioorg Med Chem Lett, 2012).
≈ marks a conversion by molar mass, not a printed value.

What was measured:
[1] = molecular target: T1, Bifunctional epoxide hydrolase 2 (Homo sapiens, UniProt P34913); assay: Inhibition of human soluble epoxide hydrolase pre-incubated for 5 mins at 30 degC before CMNPC fluorescent substrate addition by fluorimetric assay
T1 sequence (P34913 whole entry): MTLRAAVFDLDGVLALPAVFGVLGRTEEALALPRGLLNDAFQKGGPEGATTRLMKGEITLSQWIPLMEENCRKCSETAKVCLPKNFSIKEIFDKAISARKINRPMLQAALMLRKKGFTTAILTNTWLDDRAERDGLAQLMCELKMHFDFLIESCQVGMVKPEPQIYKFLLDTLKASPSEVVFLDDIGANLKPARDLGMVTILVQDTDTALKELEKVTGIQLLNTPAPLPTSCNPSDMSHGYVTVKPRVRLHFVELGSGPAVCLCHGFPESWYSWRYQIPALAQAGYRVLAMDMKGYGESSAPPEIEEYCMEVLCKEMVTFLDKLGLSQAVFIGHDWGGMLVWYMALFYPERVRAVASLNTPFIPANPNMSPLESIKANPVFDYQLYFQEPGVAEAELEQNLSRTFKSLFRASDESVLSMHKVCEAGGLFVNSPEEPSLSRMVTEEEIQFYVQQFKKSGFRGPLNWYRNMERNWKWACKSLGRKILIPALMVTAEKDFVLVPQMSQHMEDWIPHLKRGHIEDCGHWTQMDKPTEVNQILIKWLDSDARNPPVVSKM
Outline: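 Recombinant-free detail not given; human sEH at 0.96 nM preincubated with inhibitor 5 min at 30°C in 25 mM Bis-Tris/HCl, pH 7.0, then fluorescent substrate added at 5 μM. Fluorescence read-out; IC50 reported as mean of three separate measurements, assay standard error stated as 10–20%.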

[2] = Solubility in water using 0.1 M pH 7.4 phosphate buffer by LC-MS/MS method; assay type: physicochemical
Outline: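 Excess solid suspended in 0.1 M sodium phosphate buffer, pH 7.4; equilibrated by 1 h sonication then 24 h shaking; centrifuged. Supernatant analysed by LC-MS/MS, with amount calculated from a regression curve built for each compound from five standard solutions.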

[3] = Stability in human liver microsomes aunder NADPH generating system at 37 degC for 60 mins by LC-MS/MS method; assay type: ADME, Microsome; settings: read-out: Stability
Outline: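 Test compound incubated with 0.125 mg human liver microsomal protein plus NADPH-generating system, shaken 37°C for 60 min. Remaining parent quantified by LC-MS/MS and expressed as percent; acid metabolites also monitored. Mean of triplicate independent analyses.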

Structure (SMILES) | IC50 [1] | solubility [2] | remaining at 1 h [3]
CCCCC(C)OC(=O)CCCNC(=O)NC12CC3CC(CC(C3)C1)C2 (stereo not given) | 4 nM | – | –
CCCCCOC(=O)CCCNC(=O)NC12CC3CC(CC(C3)C1)C2 | 10 nM | 2 µg/mL (≈ 5.71 µM) | < 1%
CCOCCOCC(OC(=O)C1CCCC(NC(=O)NC23CC4CC(CC(C4)C2)C3)C1)c1ccccc1 (stereo not given) | 9 nM | 41 µg/mL (≈ 80 µM) | 32%
O=C(O)CCCNC(=O)NC12CC3CC(CC(C3)C1)C2 | 684 nM | – | 97%
CCCCC(C#N)OC(=O)CCCNC(=O)NC12CC3CC(CC(C3)C1)C2 (stereo not given) | 12 nM | – | –
O=C(NC1CCCC(C(=O)O)C1)NC12CC3CC(CC(C3)C1)C2 (stereo not given) | 1160 nM | – | 95%
CCCCC(CC)OC(=O)C1CCCC(NC(=O)NC23CC4CC(CC(C4)C2)C3)C1 (stereo not given) | 3 nM | 1 µg/mL (≈ 2.39 µM) | 10%
CCOCCOCC(OC(=O)CCCNC(=O)NC12CC3CC(CC(C3)C1)C2)c1ccccc1 (stereo not given) | 4 nM | 89 µg/mL (≈ 188 µM) | 14%
CCCCCOC(=O)C1CCCC(NC(=O)NC23CC4CC(CC(C4)C2)C3)C1 (stereo not given) | 2 nM | – | –
CCOCCOCCOC(=O)CCCNC(=O)NC12CC3CC(CC(C3)C1)C2 | 67 nM | 878 µg/mL (≈ 2210 µM) | 10%
CCCCC(CC)OC(=O)CCCNC(=O)NC12CC3CC(CC(C3)C1)C2 (stereo not given) | 4 nM | 3 µg/mL (≈ 7.92 µM) | 4%
